Source: ChEMBL document CHEMBL2057152, “Synthesis and antibacterial activity against Clostridium difficile of novel demethylvancomycin derivatives” (2012)
Converted amounts (≈) assume the structure as drawn.

What was measured:
Format in all cases: functional
[1] = Antibacterial activity against Clostridium difficile ATCC 43255 after 16 hrs by two-fold serial dilution method; details: Clostridioides difficile, ATCC 43255, 16 h
Summary of the method: (§1)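 CLSI agar dilution MIC. Compounds are dissolved in 50% water in DMSO as a stock, twofold serially diluted in sterile water, then diluted 10-fold into Mueller-Hinton agar. Organisms are grown in MH broth at 35 °C for 8 h and adjusted to 0.5 McFarland. They are applied to the drug-containing plates by multipoint inoculator and incubated at 35 °C for 16 h. Vancomycin and demethylvancomycin serve as controls.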

Clostridioides difficile [2] = experiment: Antibacterial activity against Clostridium difficile ATCC 700057 after 16 hrs by two-fold serial dilution method; details: ATCC 700057, 16 h; summary of the method: as §1
Clostridioides difficile [3] = experiment: Antibacterial activity against Clostridium difficile ATCC 700792 after 16 hrs by two-fold serial dilution method; details: ATCC 700792, 16 h; summary of the method: as §1
Clostridioides difficile [4] = experiment: Antibacterial activity against Clostridium difficile IQCC 23903 after 16 hrs by two-fold serial dilution method; details: IQCC 23903, 16 h; summary of the method: as §1
Enterococcus faecalis [5] = experiment: Antibacterial activity against Enterococcus faecalis ATCC 700802 after 16 hrs by two-fold serial dilution method; details: ATCC 700802, 16 h; summary of the method: as §1
Enterococcus faecalis [6] = experiment: Ratio of MIC for vancomycin to compound MIC for Enterococcus faecalis ATCC 700802 after 16 hrs by two-fold serial dilution method
Enterococcus faecalis [7] = experiment: Ratio of MIC for demethylvancomycin to compound MIC for Enterococcus faecalis ATCC 700802 after 16 hrs by two-fold serial dilution method
Clostridioides difficile [8] = experiment: Ratio of MIC for vancomycin to compound MIC for Clostridium difficile ATCC 43255 after 16 hrs by two-fold serial dilution method
Clostridioides difficile [9] = experiment: Ratio of MIC for demethylvancomycin to compound MIC for Clostridium difficile ATCC 43255 after 16 hrs by two-fold serial dilution method
Clostridioides difficile [10] = experiment: Ratio of MIC for vancomycin to compound MIC for Clostridium difficile ATCC 700057 after 16 hrs by two-fold serial dilution method
Clostridioides difficile [11] = experiment: Ratio of MIC for demethylvancomycin to compound MIC for Clostridium difficile ATCC 700057 after 16 hrs by two-fold serial dilution method
Clostridioides difficile [12] = experiment: Ratio of MIC for vancomycin to compound MIC for Clostridium difficile ATCC 700792 after 16 hrs by two-fold serial dilution method
Clostridioides difficile [13] = experiment: Ratio of MIC for demethylvancomycin to compound MIC for Clostridium difficile ATCC 700792 after 16 hrs by two-fold serial dilution method
Clostridioides difficile [14] = experiment: Ratio of MIC for vancomycin to compound MIC for Clostridium difficile IQCC 23903 after 16 hrs by two-fold serial dilution method
Clostridioides difficile [15] = experiment: Ratio of MIC for demethylvancomycin to compound MIC for Clostridium difficile IQCC 23903 after 16 hrs by two-fold serial dilution method

Compound	MIC [1] [µg/mL]	MIC (Clostridioides difficile [2]) [µg/mL]	MIC (Clostridioides difficile [3]) [µg/mL]	MIC (Clostridioides difficile [4]) [µg/mL]	MIC (Enterococcus faecalis [5]) [µg/mL]	Ratio (Enterococcus faecalis [6])	Ratio (Enterococcus faecalis [7])	Ratio (Clostridioides difficile [8])	Ratio (Clostridioides difficile [9])	Ratio (Clostridioides difficile [10])	Ratio (Clostridioides difficile [11])	Ratio (Clostridioides difficile [12])	Ratio (Clostridioides difficile [13])	Ratio (Clostridioides difficile [14])	Ratio (Clostridioides difficile [15])
CCCCCCCCCCCN[C@@]1(C)C[C@H](O[C@H]2[C@H](Oc3c4cc5cc3Oc3ccc(cc3Cl)[C@@H](O)[C@@H](NC(=O)[C@H](N)CC(C)C)C(=O)N[C@@H](CC(N)=O)C(=O)N[C@H]5C(=O)N[C@H]3C(=O)N[C@H](C(=O)N[C@H](C(=O)O)c5cc(O)cc(O)c5-c5cc3ccc5O)[C@H](O)c3ccc(c(Cl)c3)O4)O[C@H](CO)[C@@H](O)[C@@H]2O)O[C@@H](C)[C@H]1O	0.5 (≈ 0.315 µM)	0.5 (≈ 0.315 µM)	0.5 (≈ 0.315 µM)	0.5 (≈ 0.315 µM)	0.5 (≈ 0.315 µM)	64	64								
CC(C)C[C@@H](N)C(=O)N[C@H]1C(=O)N[C@@H](CC(N)=O)C(=O)N[C@H]2C(=O)N[C@H]3C(=O)N[C@H](C(=O)N[C@H](C(=O)O)c4cc(O)cc(O)c4-c4cc3ccc4O)[C@H](O)c3ccc(c(Cl)c3)Oc3cc2cc(c3O[C@@H]2O[C@H](CO)[C@@H](O)[C@H](O)[C@H]2O[C@H]2C[C@](C)(NCCC(C)CC(C)(C)C)[C@H](O)[C@H](C)O2)Oc2ccc(cc2Cl)[C@H]1O (some centres undefined)	0.5 (≈ 0.32 µM)	0.25 (≈ 0.16 µM)	0.5 (≈ 0.32 µM)	0.25 (≈ 0.16 µM)	8 (≈ 5.12 µM)			2	2	2	2	2	2	2	2
CC(C)C[C@@H](N)C(=O)N[C@H]1C(=O)N[C@@H](CC(N)=O)C(=O)N[C@H]2C(=O)N[C@H]3C(=O)N[C@H](C(=O)N[C@H](C(=O)O)c4cc(O)cc(O)c4-c4cc3ccc4O)[C@H](O)c3ccc(c(Cl)c3)Oc3cc2cc(c3O[C@@H]2O[C@H](CO)[C@@H](O)[C@H](O)[C@H]2O[C@H]2C[C@](C)(NCc3ccc(Cl)cc3)[C@H](O)[C@H](C)O2)Oc2ccc(cc2Cl)[C@H]1O	0.25 (≈ 0.16 µM)	0.5 (≈ 0.321 µM)	0.25 (≈ 0.16 µM)	0.25 (≈ 0.16 µM)	16 (≈ 10.3 µM)			2	2	2	2	2	2	2	2
CC(C)C[C@@H](N)C(=O)N[C@H]1C(=O)N[C@@H](CC(N)=O)C(=O)N[C@H]2C(=O)N[C@H]3C(=O)N[C@H](C(=O)N[C@H](C(=O)O)c4cc(O)cc(O)c4-c4cc3ccc4O)[C@H](O)c3ccc(c(Cl)c3)Oc3cc2cc(c3O[C@@H]2O[C@H](CO)[C@@H](O)[C@H](O)[C@H]2O[C@H]2C[C@](C)(NCc3c4ccccc4cc4ccccc34)[C@H](O)[C@H](C)O2)Oc2ccc(cc2Cl)[C@H]1O	0.25 (≈ 0.154 µM)	0.5 (≈ 0.308 µM)	0.25 (≈ 0.154 µM)	0.25 (≈ 0.154 µM)	2 (≈ 1.23 µM)			2	2	2	2	2	2	2	2
CC(C)C[C@@H](N)C(=O)N[C@H]1C(=O)N[C@@H](CC(N)=O)C(=O)N[C@H]2C(=O)N[C@H]3C(=O)N[C@H](C(=O)N[C@H](C(=O)O)c4cc(O)cc(O)c4-c4cc3ccc4O)[C@H](O)c3ccc(c(Cl)c3)Oc3cc2cc(c3O[C@@H]2O[C@H](CO)[C@@H](O)[C@H](O)[C@H]2O[C@H]2C[C@](C)(NCc3ccc4ccccc4c3)[C@H](O)[C@H](C)O2)Oc2ccc(cc2Cl)[C@H]1O	0.25 (≈ 0.159 µM)	0.25 (≈ 0.159 µM)	0.125 (≈ 0.0793 µM)	0.25 (≈ 0.159 µM)	16 (≈ 10.2 µM)			2	2	2	2	2	2	2	2
